Assay results reported in ChEMBL document CHEMBL1275442, “Pharmacokinetics and tissue distribution of anidulafungin in rats” (Antimicrob Agents Chemother, 2008).

How the values were obtained:
Blood [1] = assay: Drug level in Long Evans rat blood assessed as radioactivity per gram of tissue at 5 mg/kg, iv administered as single bolus dose measured 0.5 hrs postdose by autoradiography; format: ADME, organism-based; set-up: dose 5 mg/kg, route intravenous; conditions: in vivo
How it was run: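 Male pigmented Long Evans rats, 7.5 weeks, 202–217 g, given one IV dose of [¹⁴C]anidulafungin, 5 mg/kg. Euthanised under isoflurane with cardiac exsanguination, one rat per time. Sagittal whole-body sections quantified by phosphorimaging, corrected for section thickness. Concentrations in μg eq/g interpolated from least-squares standard curves.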

Muscle tissue [2] = assay: Drug level in Long Evans rat muscle assessed as radioactivity per gram of tissue at 5 mg/kg, iv administered as single bolus dose measured 0.5 hrs postdose by autoradiography; format: ADME, organism-based; set-up: dose 5 mg/kg, route intravenous; conditions: in vivo
How it was run: (§1)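 Male pigmented Long Evans (HsdBlu:LE) rats, 7.5 weeks old, 202 to 217 g, single iv [¹⁴C]anidulafungin; one rat per sampling time. Euthanized by isoflurane and cardiac-puncture exsanguination. Sagittal whole-body sections quantified by phosphorimaging autoradiography, single samples corrected for section thickness across multiple sections per tissue. Concentrations (μg eq/g drug-derived radioactivity) interpolated from least-squares standard curves per scan.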

Lung [3] = assay: Half life in F344 rat lung assessed as total compound-derived radioactivity at 5 mg/kg, iv administered as single bolus dose […]; format: ADME, organism-based; set-up: dose 5 mg/kg, route intravenous; conditions: in vivo
How it was run: (§2)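 Male F344 rats, 10 to 11 weeks old and 223.6 to 243.8 g, got one iv dose of [14C]anidulafungin at 5 mg/kg over about 5 min. Blood, CSF, kidney, liver, lung, quadriceps, spleen and skin were sampled predose and at 0.083 to 72 h, 3 rats per time. Total radioactivity (parent plus metabolites) was measured by liquid scintillation counting. Parameters were noncompartmental, from a composite mean profile.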

Spleen [4] = assay: AUC (0 to 24 hrs) in F344 rat spleen assessed as total compound-derived radioactivity per gram of tissue at 5 mg/kg, iv administered as single bolus dose […]; format: ADME, organism-based; set-up: time < 24 hr, dose 5 mg/kg, route intravenous; conditions: in vivo
How it was run: (§3)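 Same F344 study: single 5 mg/kg IV [¹⁴C]anidulafungin given over about 5 min. Total drug-derived radioactivity (parent plus metabolites) counted by liquid scintillation, in […]. Noncompartmental analysis of the composite mean profile.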

Kidney [5] = assay: AUC (0 to 24 hrs) in F344 rat kidney assessed as total compound-derived radioactivity per gram of tissue at 5 mg/kg, iv administered as single bolus dose […]; format: ADME, organism-based; set-up: time < 24 hr, dose 5 mg/kg, route intravenous; conditions: in vivo; how it was run: as §3
Cerebrospinal fluid [6] = assay: Tmax in F344 rat cerebrospinal fluid assessed as total compound-derived radioactivity at 5 mg/kg, iv administered as single bolus dose […]; format: ADME, organism-based; set-up: dose 5 mg/kg, route intravenous; conditions: in vivo; how it was run: as §2
Zone of skin [7] = assay: Tmax in F344 rat skin assessed as total compound-derived radioactivity at 5 mg/kg, iv administered as single bolus dose […]; format: ADME, organism-based; set-up: dose 5 mg/kg, route intravenous; conditions: in vivo; how it was run: as §2
Cerebrospinal fluid [8] = assay: Cmax in F344 rat cerebrospinal fluid assessed as total compound-derived radioactivity per gram of tissue at 5 mg/kg, iv administered as single bolus dose […]; format: ADME, organism-based; set-up: dose 5 mg/kg, route intravenous; conditions: in vivo; how it was run: as §3
Liver [9] = assay: Cmax in F344 rat liver assessed as total compound-derived radioactivity per gram of tissue at 5 mg/kg, iv administered as single bolus dose […]; format: ADME, organism-based; set-up: dose 5 mg/kg, route intravenous; conditions: in vivo; how it was run: as §3
Liver [10] = assay: AUC (0 to infinity) in F344 rat liver at 5 mg/kg, iv administered as single bolus dose; format: ADME, organism-based; set-up: time infinity, dose 5 mg/kg, route intravenous; conditions: in vivo
How it was run: (§4)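 Male F344 rats, 10–11 weeks, 223.6–243.8 g, given one IV dose of [¹⁴C]anidulafungin, 5 mg/kg, over about 5 min. Tissues and blood sampled at 0.083–72 h (n = 3 rats per time). Parent drug measured by HPLC; LLOQ/ULOQ were 20/5,120 ng/ml for plasma and 220/56,320 ng/g for tissue. Noncompartmental parameters taken from the composite mean profile.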

Spleen [11] = assay: AUC (0 to 24 hrs) in F344 rat spleen at 5 mg/kg, iv administered as single bolus dose; format: ADME, organism-based; set-up: time < 24 hr, dose 5 mg/kg, route intravenous; conditions: in vivo; how it was run: as §4
[12] = Tmax in F344 rat skin at 5 mg/kg, iv administered as single bolus dose by HPLC method; format: ADME, organism-based, Zone of skin; set-up: dose 5 mg/kg, route intravenous
How it was run: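 F344 males, 10 to 11 weeks old and 223.6 to 243.8 g, got a single 5 mg/kg iv dose of [14C]anidulafungin over about 5 min. Plasma and tissues were collected predose and at 0.083 to 72 h, n = 3 per time point. Parent drug was quantified by HPLC-UV, with LLOQ/ULOQ of 20/5,120 ng/ml in plasma and 220/56,320 ng/g in tissue. Noncompartmental parameters came from a composite mean concentration-time profile.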

Liver [13] = assay: Drug level in Long Evans rat liver assessed as high disposition of radioactivity per gram of tissue at 5 mg/kg, iv administered as single bolus dose measured 6 hrs postdose by autoradiography; format: ADME, organism-based; set-up: dose 5 mg/kg, route intravenous; conditions: in vivo; how it was run: as §1
Lung [14] = assay: Drug level in Long Evans rat lung assessed as radioactivity per gram of tissue at 5 mg/kg, iv administered as single bolus dose measured 6 hrs postdose by autoradiography; format: ADME, organism-based; set-up: dose 5 mg/kg, route intravenous; conditions: in vivo; how it was run: as §1
Kidney [15] = assay: Drug level in Long Evans rat kidney assessed as high disposition of radioactivity per gram of tissue at 5 mg/kg, iv administered as single bolus dose measured 6 hrs postdose by autoradiography; format: ADME, organism-based; set-up: dose 5 mg/kg, route intravenous; conditions: in vivo; how it was run: as §1
Kidney [16] = assay: Drug level in Long Evans rat kidney assessed as low disposition of radioactivity per gram of tissue at 5 mg/kg, iv administered as single bolus dose measured 6 hrs postdose by autoradiography; format: ADME, organism-based; set-up: dose 5 mg/kg, route intravenous; conditions: in vivo; how it was run: as §1
Spleen [17] = assay: Drug level in Long Evans rat spleen assessed as radioactivity per gram of tissue at 5 mg/kg, iv administered as single bolus dose measured 6 hrs postdose by autoradiography; format: ADME, organism-based; set-up: dose 5 mg/kg, route intravenous; conditions: in vivo
How it was run: (§5)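 Male pigmented Long Evans (HsdBlu:LE) rats, 7.5 weeks old and 202 to 217 g, got a single iv dose of [14C]anidulafungin at 5 mg/kg. One rat per time point (0.5, 6, 12, 24, 72, 168 h) was euthanised by isoflurane and cardiac-puncture exsanguination. Sagittal whole-body sections were quantified by phosphorimaging. Samples were thickness-corrected, and concentrations (μg eq/g) were interpolated from least-squares standard curves.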

Blood [18] = assay: Drug level in Long Evans rat blood assessed as radioactivity per gram of tissue at 5 mg/kg, iv administered as single bolus dose measured 6 hrs postdose by autoradiography; format: ADME, organism-based; set-up: dose 5 mg/kg, route intravenous; conditions: in vivo; how it was run: as §1
[19] = Drug level in Long Evans rat eye assessed as radioactivity per gram of tissue at 5 mg/kg, iv administered as single bolus dose measured 6 hrs postdose by autoradiography; format: ADME, organism-based; set-up: dose 5 mg/kg, route intravenous; conditions: in vivo; how it was run: as §1
Zone of skin [20] = assay: Drug level in Long Evans rat skin assessed as radioactivity per gram of tissue at 5 mg/kg, iv administered as single bolus dose measured 12 hrs postdose by autoradiography; format: ADME, organism-based; set-up: dose 5 mg/kg, route intravenous; conditions: in vivo; how it was run: as §5
Muscle tissue [21] = assay: Drug level in Long Evans rat muscle assessed as radioactivity per gram of tissue at 5 mg/kg, iv administered as single bolus dose measured 12 hrs postdose by autoradiography; format: ADME, organism-based; set-up: dose 5 mg/kg, route intravenous; conditions: in vivo; how it was run: as §1
Blood [22] = assay: Drug level in Long Evans rat blood assessed as radioactivity per gram of tissue at 5 mg/kg, iv administered as single bolus dose measured 24 hrs postdose by autoradiography; format: ADME, organism-based; set-up: dose 5 mg/kg, route intravenous; conditions: in vivo; how it was run: as §1
Cerebrospinal fluid [23] = assay: Drug level in Long Evans rat cerebrospinal fluid assessed as radioactivity per gram of tissue at 5 mg/kg, iv administered as single bolus dose measured 24 hrs postdose by autoradiography; format: ADME, organism-based; set-up: dose 5 mg/kg, route intravenous; conditions: in vivo; how it was run: as §1
Liver [24] = assay: Drug level in Long Evans rat liver assessed as low disposition of radioactivity per gram of tissue at 5 mg/kg, iv administered as single bolus dose measured 72 hrs postdose by autoradiography; format: ADME, organism-based; set-up: dose 5 mg/kg, route intravenous; conditions: in vivo; how it was run: as §1
Kidney [25] = assay: Drug level in Long Evans rat kidney assessed as high disposition of radioactivity per gram of tissue at 5 mg/kg, iv administered as single bolus dose measured 168 hrs postdose by autoradiography; format: ADME, organism-based; set-up: dose 5 mg/kg, route intravenous; conditions: in vivo; how it was run: as §1

CCCCCOc1ccc(-c2ccc(-c3ccc([14C](=O)N[C@H]4C[C@@H](O)[C@@H](O)NC(=O)[C@@H]5[C@@H](O)[C@@H](C)CN5C(=O)[C@H]([C@@H](C)O)NC(=O)[C@H]([C@H](O)[C@@H](O)c5ccc(O)cc5)NC(=O)[C@@H]5C[C@@H](O)CN5C(=O)[C@H]([C@@H](C)O)NC4=O)cc3)cc2)cc1 [14C-ANIDULAFUNGIN]
Drug uptake (Blood [1]): 6.85 ugequiv | Drug uptake (Muscle tissue [2]): 3.45 ugequiv | t1/2 (Lung [3]): 42.2 h | AUC (Spleen [4]): 822.61 ugequiv.hr/g | AUC (Kidney [5]): 920.18 ugequiv.hr/g | Tmax (Cerebrospinal fluid [6]): 4.98 min | Tmax (Zone of skin [7]): 60 min | Cmax (Cerebrospinal fluid [8]): 0.07 ugequiv/g | Cmax (Liver [9]): 24.28 ugequiv/g | AUC (Liver [10]): 767.22 µg·h/g | AUC (Spleen [11]): 490.36 µg·h/g | Tmax [12]: 30 min | Drug uptake (Liver [13]): 29.1 ugequiv | Drug uptake (Lung [14]): 22.88 ugequiv | Drug uptake (Kidney [15]): 20.66 ugequiv | Drug uptake (Kidney [16]): 8.45 ugequiv | Drug uptake (Spleen [17]): 22.15 ugequiv | Drug uptake (Blood [18]): 5.07 ugequiv | Drug uptake [19]: 1.74 ugequiv | Drug uptake (Zone of skin [20]): 5.34 ugequiv | Drug uptake (Muscle tissue [21]): 1.39 ugequiv | Drug uptake (Blood [22]): 2.27 ugequiv | Drug uptake (Cerebrospinal fluid [23]): 8.92 ugequiv | Drug uptake (Liver [24]): 7.22 ugequiv | Drug uptake (Kidney [25]): 2.57 ugequiv
